From PubChem BioAssay
UBC13 polyUb = inhibitors of human UBC13 polyubiquitin chain formation | P61088 | TR-FRET | inhibition, % at 20 µM | 330,000 compounds, 0.47% hits; in the data active means inhibition above about 45%, passing the limit was not always enough; inconclusive means no clear call, values can overlap the other calls
MEKK3 PB1 HTS = MEKK3-MEK5 PB1 interaction, increase or decrease; Q99759; AID 1529; binding response (% of control), % at 10 µM; bead-based flow cytometry, Alexa488-MEK5 binding to MEKK3; actives lie on both sides; 0 = blocked by unlabeled MEK5, 100 = vehicle; 290,000 compounds, 1.4% hits;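 active means binding response more than 3 SD above or below the average of its plate-row segment, actives on both sides; inconclusive means wells at one plate position flagged as instrument error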;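 further: Alexa488 bead fluorescence after subtracting the streptavidin-only scavenger bead signal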
Target sequence (Q99759 whole entry, looked up): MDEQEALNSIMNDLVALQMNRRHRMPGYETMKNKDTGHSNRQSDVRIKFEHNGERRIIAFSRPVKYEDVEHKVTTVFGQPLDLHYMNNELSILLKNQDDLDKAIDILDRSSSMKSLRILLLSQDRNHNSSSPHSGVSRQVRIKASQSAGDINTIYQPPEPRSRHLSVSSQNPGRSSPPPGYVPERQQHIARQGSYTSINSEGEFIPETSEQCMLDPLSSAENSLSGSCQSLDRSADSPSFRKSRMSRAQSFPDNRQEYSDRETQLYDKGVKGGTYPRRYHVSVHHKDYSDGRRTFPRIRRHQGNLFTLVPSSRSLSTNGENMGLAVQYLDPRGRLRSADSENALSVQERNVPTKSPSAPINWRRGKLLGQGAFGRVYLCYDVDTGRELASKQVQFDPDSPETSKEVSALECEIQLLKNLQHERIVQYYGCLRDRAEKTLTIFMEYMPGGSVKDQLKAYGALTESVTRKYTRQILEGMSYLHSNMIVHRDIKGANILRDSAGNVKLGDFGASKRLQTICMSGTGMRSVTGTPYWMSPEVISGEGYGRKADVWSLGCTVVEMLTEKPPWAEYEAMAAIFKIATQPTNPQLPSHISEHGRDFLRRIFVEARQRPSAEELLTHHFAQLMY
MEKK2 mut-MEK5 = signal of MEK5 binding to mutant human MEKK2 PB1 domain | AID 1530 | 290,000 compounds, 0.35% hits | percent response, % at 10 µM | bead flow cytometry, Alexa488-MEK5 binding to MEKK2 mutant; in the data active means percent response above about 24%, passing the limit was not always enough
Apaf-1 inh = human Apaf-1 inhibition | O14727 | reconstituted apoptosome caspase-3 activity, DEVD-Rh110 fluorescence | inhibition, % at 20 µM | 330,000 compounds, 0.71% hits | AID 489030; active means inhibition of at least 40% at 20 µM;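 further: plate controls were DMSO wells for no effect and DEVD-CHO caspase inhibitor wells for full effect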
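System: reconstituted apoptosome with Apaf-1, cytochrome c, caspase-9, procaspase-3, dATP; Signal: Rh110 fluorescence intensity; Schedule: 30 min compound preincubation, 50 min activation, room temperature; Reagent: cytochrome c trigger plus (Z-DEVD)2-Rh110 caspase-3 substrate.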
MEKK2 WT-MEK5 = raises or lowers MEK5 binding to wildtype human MEKK2 PB1 domain; bead flow cytometry, Alexa488-MEK5 binding to MEKK2 WT; actives lie on both sides; binding response (% of control), % at 10 µM; Q9Y2U5; 290,000 compounds, 1.1% hits; in the data active means binding response below about 67% or above about 130%; inconclusive means no clear call, values can overlap the other calls; inactive means in between
Pemphigus Ab inh = inhibitors of pemphigus antibody binding to human desmoglein-3. AID 588358. binding (percent of control), % at 10 µM. DSG3-coupled beads, scFv-anti-DSG3-GFP binding, flow cytometry; stronger effect = lower value. 310,000 compounds, 0.48% hits. P32926;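 active means binding more than 3 SD below its plate's average and above zero; inconclusive means below that plate limit but binding exactly zero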
Casp3 UBC13 ctr = inhibits human caspase-3 in UBC13 counter-screen; shares compounds with UBC13 polyUb; Recombinant caspase-3, Caspase-Glo 3/7 luminescence, 60 min; inhibition, % at 20 µM; 1,400 compounds, 4% hits;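 active means mean inhibition across replicates above about 26%, limit read from the data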;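 further: plate controls were DMSO with caspase-3 for no effect and DMSO wells lacking enzyme for full effect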
UBC13 conf = human UBC13 polyubiquitin inhibition, confirmed; shares compounds with UBC13 polyUb; UBC13 polyubiquitination, TR-FRET, biochemical; inhibition, % at 10 µM; 1,400 compounds, 68% hits; AID 488859; in the data active means inhibition above about 45%; inconclusive means no clear call, values can overlap the other calls
An asterisk follows results filed as active; ? = inconclusive; . = no result given. Most compounds without a hit are left out; they make up all but 3.2% or so of the library.

SMILES	UBC13 polyUb	MEKK3 PB1 HTS	MEKK2 mut-MEK5	Apaf-1 inh	MEKK2 WT-MEK5	Pemphigus Ab inh	Casp3 UBC13 ctr	UBC13 conf
CC1(C)CC(=O)C2=C(C1)NC1=C(C(=O)c3ccccc31)C2c1ccc(Cl)cc1 (stereo unspecified)	50.2*	92.0	0.0	9.6	90.0	.	-3.9	56.2*
CCc1nnc(NC(=O)CSc2nnc(-c3ccccc3NC(=O)c3ccccc3)o2)s1	-11.6	90.0	-5.0	-9.4	99.0	98.2	.	.
CCCCn1c(-c2cccs2)nc2nc3ccccc3nc21	56.0*	101.0	-1.0	19.4	92.0	100.2	-0.7	45.4*
Cc1ccccc1CN1CCC(CNC(=O)C2CCCN(c3ncnc4c3nc3n4CCCCC3)C2)CC1 (stereo unspecified)	71.7*	99.0	15.0	8.6	115.0	.	1.1	89.5*
O=C(COc1cc2oc(=O)c3c(c2cc1Cl)CCCC3)N1C[C@H]2C[C@@H](C1)c1cccc(=O)n1C2	6.3	100.0	3.0	25.3	102.0	.	.	.
O=C(NCc1cccc(F)c1)c1ccc2nc(N3CCOCC3)sc2c1	2.0	102.0	8.0	-0.5	110.0	98.0	.	.
CCCCN1C(=N)N([C@@H](CCC)CN2CCC[C@H]2CN2C(N)=NC[C@H]2CC(C)C)C[C@H]1Cc1ccccc1	51.2*	.	.	17.2	.	114.6	2.2	37.8
Cc1[nH]c(=O)[nH]c(=O)c1S(=O)(=O)Nc1cccc(C(F)(F)F)c1	1.7	108.0	6.0	-2.5	111.0	101.2	.	.
COc1ccc(-n2c(=O)[nH]c3cc(C(=O)NCCc4ccccc4)ccc3c2=O)cc1OC	-4.3	102.0	6.0	1.7	103.0	86.8	.	.
COc1cc(/C=C/c2ccc3cccc(OC)c3n2)c(OC(C)=O)c([N+](=O)[O-])c1	-82.6	98.0	-2.0	17.2	93.0	100.7	.	.
O=C1c2cccc3cccc(c23)C(=O)N1CC1CCN(CC(O)COc2ccc3ccccc3c2)CC1 (stereo unspecified)	79.0*	.	.	36.3	.	108.7	-0.7	85.2*
C#CCOCCOCCOCCNc1nc(N2CCN(C(=O)CCCCCCCCCCNC(=O)[C@H](CCCCN)n3cc(C)nn3)CC2)nc(N2CCN(C(=O)CCCCCCCCCCNC(=O)[C@@H]([C@H](C)CC)n3cc(CCCCCN)nn3)CC2)n1	125.5*	.	.	81.5*	.	150.0	-1.2	127.8*
CCc1ccc(NC(=O)C(C)Sc2nnc(CN3CCCC3)o2)cc1 (stereo unspecified)	-9.6	.	.	0.0	.	95.2	.	.
CCOc1ccc(C(=O)NCC(=O)OCc2nnc(-c3ccccc3)o2)cc1OCC	-1.4	.	.	-4.7	.	.	.	.
CCCc1nnc(NC(=O)c2nc(S(=O)(=O)Cc3cccc(C)c3)ncc2Cl)s1	54.4*	106.0	4.0	-5.7	107.0	125.0	5.3	61.6*
CC1Cc2cc(/C(O)=C3/C(=O)C(=O)N(CCCn4ccnc4)C3c3ccncc3)ccc2O1 (stereo unspecified)	5.9	101.0	2.0	-13.5	102.0	99.2	.	.
Cc1nc(N)sc1C(=O)N/N=C/c1cccnc1	92.2*	106.0	-2.0	0.9	99.0	96.0	24.2	107.8*
COCCCn1c(=O)c2ccccc2n(CC(=O)NCCC2=CCCCC2)c1=O	10.3	103.0	-2.0	-0.2	97.0	107.5	.	.
CC(=O)OC(C(=O)NC1CCCCC1)c1ccccc1Cl (stereo unspecified)	3.9	97.0	-4.0	-0.2	101.0	101.5	.	.
COc1ccc(COCC(O)CN2CCC(CN3C(=O)c4cccc5cccc(c45)C3=O)CC2)cc1OC (stereo unspecified)	72.9*	106.0	5.0	2.0	111.0	101.9	-4.0	65.1*
O=C(COC(=O)c1ccccc1SCC(=O)N1CCCC1)NCc1ccc(F)cc1	.	.	.	.	.	96.0	.	.
CCC(C)[C@H]1CN=C(N)N1CCc1cccc2ccccc12 (stereo partly specified)	45.1*	101.0	13.0	39.3	126.0	106.0	1.9	50.8*
C/C(=N\NC(=O)Cc1ccc(Cl)cc1)c1ccccc1O	7.6	103.0	21.0	8.8	105.0	117.8	.	.
O=C1c2ccccc2C(=O)N1Cc1ccc2c(c1)OCO2	9.2	91.0	0.0	-4.2	90.0	100.8	.	.
C/C(=N\NC(=O)CSCc1ccc([N+](=O)[O-])cc1)c1ccccc1O	84.4*	102.0	-2.0	8.2	100.0	82.5	-1.4	95.3*
SMILES	UBC13 polyUb	MEKK3 PB1 HTS	MEKK2 mut-MEK5	Apaf-1 inh	MEKK2 WT-MEK5	Pemphigus Ab inh	Casp3 UBC13 ctr	UBC13 conf
COc1ccc(C(=O)Nc2ccc3oc(-c4cccc(F)c4)nc3c2)cc1OC	54.1*	.	.	-3.3	.	51.9*	3.1	35.0
COC(=O)c1sc(NC(=S)NNC(=O)c2c(Br)c(C)nn2C)c(C(=O)OC)c1C	-3.4	102.0	-7.0	24.4	94.0	111.7	.	.
Cc1ncc(CO)c(/C=N/NC(=O)c2ccoc2C)c1O	4.9	.	.	3.4	.	93.5	.	.
CC1CCCC(NC(=O)CSc2ncnc3ccccc23)C1C (stereo unspecified)	45.8*	.	.	-1.0	.	101.3	3.3	34.2
CC(=O)NC(C)c1cc(Cl)c2ccccc2c1O (stereo unspecified)	62.9*	.	.	-1.8	.	103.2	5.2	47.2*
CC(C)CC1NC(=O)N(CC(=O)Nc2cc(S(=O)(=O)N3CCOCC3)ccc2Cl)C1=O (stereo unspecified)	1.4	.	.	-6.4	.	107.2	.	.
CCCCN1C(=N)N([C@@H](CN2CCC[C@H]2CN2C(N)=NC[C@@H]2Cc2ccccc2)C(C)C)C[C@H]1Cc1ccccc1	46.8*	.	.	38.4	.	106.1	0.5	38.9
COc1ccc(CCN(C)C(=O)c2cc(=O)c3ccccc3o2)cc1OC	-5.7	103.0	2.0	3.3	104.0	.	.	.
C#CCOCCOCCOCCNc1nc(N2CCN(C(=O)CCCCCCCCCCNC(=O)[C@@H](CCC(=O)O)n3cc(CCCCCN)nn3)CC2)nc(N2CCN(C(=O)CCCCCCCCCCNC(=O)[C@@H](CCC(=O)O)n3cc(CCCCCN)nn3)CC2)n1	45.4*	.	.	35.7	.	97.4	1.6	36.3
CCOC(=O)CCCSc1nnc(CCCCCN2C(=O)c3cccc4cccc(c34)C2=O)o1	52.7*	108.0	9.0	28.7	121.0	103.5	-1.6	42.2
COc1ccc(C2=Nn3c(nnc3-c3ccccc3F)SC2)cc1OC1CCOC1 (stereo unspecified)	45.7*	.	.	20.5	.	81.5*	-0.9	31.0
CCS(=O)(=O)N1Cc2ccccc2CC1C(=O)Nc1nnc(SCc2c(Cl)cccc2Cl)s1 (stereo unspecified)	-11.1	97.0	-1.0	25.9	93.0	97.1	.	.
COc1ccc(Nc2cc(Nc3cc(OC)c(OC)c(OC)c3)ncn2)cc1	54.9*	102.0	6.0	0.5	106.0	96.5	-1.1	58.2*
Cc1ccccc1CNC(=O)CCCC(=O)n1nc(C)c2ccccc21	45.7*	103.0	-2.0	11.7	104.0	?	1.4	62.9*
CCOC(=O)Cc1cc(=O)[nH]c(Nc2nc3ccccc3o2)n1	82.5*	101.0	5.0	-7.1	108.0	102.3	45.1*	92.9*
